The text below walks through data of article PMC7066653 (ACS Omega, 2020).

For data set [1] the following is noted: 9 (b3); cited from earlier work.
Data set [2] in a line: Aqueous solubility of ATXP and ATX at 25 °C, by HPLC. It is filed as physicochemical. The note with it: for solubility at 1 h: 25 °C, thermodynamic from solid. In outline:
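Excess solid was added to 1 mL of ultrapure water, 0.9% NaCl (pH 7.4) or PBS (pH 7.4) and held at 25 °C. Samples were taken at 1, 24 and 48 h, filtered (0.22 μm) and quantified by HPLC (C18; 75% methanol/water with 1% TFA; 1 mL/min; 350 nm). Experiments were repeated three times and reported as mean ± SD.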

For data set [3], the system named is focal cerebral ischemia-reperfusion injury (MCAO). Details: species or system Sprague-Dawley rats. The conditions noted are these: rat, in vivo.
For data set [4] the test system is unchanged. The data set can be described thus: Neurological deficit. In kind it is in vivo, Sprague-Dawley rats. The conditions noted are these: edaravone 6 mg/kg iv, single dose, P = 0.4298.

≈ marks a conversion by molar mass, not a printed value.

Regarding `COc1ccc(-c2cc(=S)ss2)cc1` [ATT, Anethol trithione], the water solubility in data set [1] is 0.38 µg/mL (≈ 1.58 µM).

For orientation: solubility means the concentration that dissolves in the medium under given conditions. A lower solubility goes with little dissolved substance. `Oc1ccc(-c2cc(=S)ss2)cc1` [ATX, 5-(4-hydroxyphenyl)-3H-1,2-dithiole3-thione]: the solubility at 1 h was less than 0.8 µg/mL in data set [2] (0.9% NaCl solution, pH 7.4, saline or isotonic); less than 0.8 µg/mL in data set [2] (PBS, pH 7.4, aqueous buffer); 0.8 ± 0.02 µg/mL (≈ 3.53 µM) in data set [2] (ultrapure water, water).

In the case of `CC1=NN(c2ccccc2)C(=O)C1` [edaravone], the “infarct volume vs vehicle” value in data set [3] was “significant reductions in infarct volume”. In addition, in data set [4], the “neurological deficit score, 24 h vs 0 h after reperfusion” value is given as “did not exhibit increased neurological scores”. Also, in data set [2] (saline (0.9%)), the “solubility in saline, in words” value is “freely soluble”.
